Data as given in ChEMBL document CHEMBL1629527, “In vitro antifungal activities of bis(alkylpyridinium)alkane compounds against pathogenic yeasts and molds” (Antimicrob Agents Chemother, 2010).

Assays:
[1] = tested on: Pichia kudriavzevii; assay: Antifungal activity against Candida krusei ATCC 9258 after 24 to 72 hrs by broth microdilution method; format: functional
Procedure, shortened: (§1)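 Broth microdilution MIC per CLSI M27-A3 (yeasts) or M38-A2 (molds). RPMI 1640 with L-glutamine, without bicarbonate, buffered to pH 7.0 with 0.165 M MOPS. Final test range for the compounds was 0.175–87.5 μM. Incubation at 35°C with visual reading at 24–72 h. MIC was the lowest concentration giving 100% inhibition versus the growth control (azoles 50% or 100%, by organism). Each isolate was run in duplicate in two independent experiments.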

[2] = tested on: Nakaseomyces glabratus; assay: Antifungal activity against Candida glabrata 04-202345 after 24 to 72 hrs by broth microdilution method; format: functional; procedure, shortened: as §1
[3] = tested on: Aspergillus terreus; assay: Antifungal activity against Aspergillus terreus 05-202844 after 48 to 72 hrs; format: functional
Procedure, shortened: (§2)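 MFC: after the MIC read, 30-μl aliquots from each well without visible growth were plated onto Sabouraud dextrose agar and incubated at 35°C. Reading was at 48–72 h for yeasts and up to 7 days for molds. MFC was the lowest concentration with no colonies.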

[4] = tested on: Pichia kudriavzevii; assay: Antifungal activity against Candida krusei 04-202328 after 24 to 72 hrs by broth microdilution method; format: functional; procedure, shortened: as §1
[5] = tested on: Candida albicans; assay: Antifungal activity against Candida albicans after 48 to 72 hrs; format: functional; details: for MFC: Candida albicans; procedure, shortened: as §2
[6] = tested on: Pichia kudriavzevii; assay: Antifungal activity against Candida krusei after 24 to 72 hrs by broth microdilution method; format: functional; procedure, shortened: as §1
[7] = tested on: Cryptococcus gattii species complex; assay: Antifungal activity against Cryptococcus gattii after 24 to 72 hrs by broth microdilution method; format: functional, Cryptococcus bacillisporus; procedure, shortened: as §1
[8] = tested on: Aspergillus fumigatus; assay: Antifungal activity against Aspergillus fumigatus ATCC 204305 after 24 to 72 hrs by broth microdilution method; format: functional; procedure, shortened: as §1
[9] = tested on: Exophiala spinifera; assay: Antifungal activity against Exophiala spinifera 03-200803 after 24 to 72 hrs by broth microdilution method; format: functional
Procedure, shortened: (§3)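 Mold isolates subcultured on potato dextrose agar, then tested by CLSI M38-A2 broth microdilution in RPMI 1640 (L-glutamine, no bicarbonate) buffered to pH 7.0 with 0.165 M MOPS. Compounds were dissolved in water and tested at a final 0.175–87.5 μM. Plates were incubated at 35°C. MIC was read visually as the lowest concentration giving 100% inhibition versus the growth control. Each isolate was run in duplicate in two independent experiments.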

[10] = tested on: Fusarium solani; assay: Antifungal activity against Fusarium solani 04-203102 after 24 to 72 hrs by broth microdilution method; format: functional; procedure, shortened: as §3
[11] = tested on: Meyerozyma guilliermondii; assay: Antifungal activity against Candida guilliermondii after 24 to 72 hrs by broth microdilution method; format: functional; procedure, shortened: as §1
[12] = tested on: Aspergillus fumigatus; assay: Antifungal activity against Aspergillus fumigatus 05-203114 after 24 to 72 hrs by broth microdilution method; format: functional; procedure, shortened: as §1
[13] = tested on: Candida dubliniensis; assay: Antifungal activity against Candida dubliniensis after 48 to 72 hrs; format: functional; details: for MFC: Candida dubliniensis; procedure, shortened: as §2
[14] = tested on: Nakaseomyces glabratus; assay: Antifungal activity against Candida glabrata after 48 to 72 hrs; format: functional; details: for MFC: Nakaseomyces glabratus; procedure, shortened: as §2
[15] = tested on: Candida parapsilosis; assay: Antifungal activity against Candida parapsilosis ATCC 22019 after 48 to 72 hrs; format: functional; details: Lodderomyces parapsilosis; procedure, shortened: as §2
[16] = tested on: Lomentospora prolificans; assay: Antifungal activity against Scedosporium prolificans 05-203060 after 48 to 72 hrs; format: functional
Procedure, shortened: (§4)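 CLSI M38-A2 broth microdilution for molds in RPMI 1640 with L-glutamine and no bicarbonate, buffered with 0.165 M MOPS to pH 7.0. Compounds were dissolved in water and tested at 0.175–87.5 μM final, 35°C, up to 7 days. MIC was read visually as 100% inhibition versus growth control. For MFC, clear wells were plated on SDA and the lowest concentration with no colonies taken. Each isolate was run in duplicate, two independent experiments.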

[17] = tested on: Pichia kudriavzevii; assay: Antifungal activity against Candida krusei […] after 48 to 72 hrs; format: functional; procedure, shortened: as §2
[18] = tested on: Candida parapsilosis; assay: Antifungal activity against Candida parapsilosis 04-202398 after 24 to 72 hrs by broth microdilution method; format: functional; details: Lodderomyces parapsilosis; procedure, shortened: as §1
[19] = tested on: Pichia kudriavzevii; assay: Antifungal activity against Candida krusei ATCC 6258 after 48 to 72 hrs; format: functional; procedure, shortened: as §2
[20] = Antifungal activity against Exophiala jeanselmei 03-200268 after 48 to 72 hrs; format: functional; procedure, shortened: as §4
[21] = tested on: Cryptococcus neoformans; assay: Antifungal activity against Cryptococcus neoformans 05-202523 after 48 to 72 hrs; format: functional; procedure, shortened: as §2
[22] = tested on: Candida tropicalis; assay: Antifungal activity against Candida tropicalis 04-202361 after 48 to 72 hrs; format: functional
Procedure, shortened: (§5)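 CLSI M27-A3 broth microdilution for yeasts in RPMI 1640 with L-glutamine and no bicarbonate, buffered with 0.165 M MOPS to pH 7.0. Compounds were dissolved in water and tested at 0.175–87.5 μM final, 35°C. MIC was read visually at 24–72 h as 100% inhibition versus growth control. For MFC, 30 μl from clear wells went onto SDA at 35°C for 48–72 h, reading the lowest concentration without colonies. Duplicates, two independent runs.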

[23] = tested on: Nakaseomyces glabratus; assay: Antifungal activity against Candida glabrata 04-202345 after 48 to 72 hrs; format: functional; procedure, shortened: as §2
[24] = tested on: Candida albicans; assay: Antifungal activity against Candida albicans ATCC 90028 after 48 to 72 hrs; format: functional; procedure, shortened: as §2
[25] = tested on: Candida albicans; assay: Antifungal activity against Candida albicans ATCC 10231 after 48 to 72 hrs; format: functional; procedure, shortened: as §2
[26] = tested on: Candida parapsilosis; assay: Antifungal activity against Candida parapsilosis 04-202398 after 48 to 72 hrs; format: functional; details: Lodderomyces parapsilosis; procedure, shortened: as §5
[27] = tested on: Aspergillus fumigatus; assay: Antifungal activity against Aspergillus fumigatus ATCC 204305 after 48 to 72 hrs; format: functional; procedure, shortened: as §4
[28] = tested on: Exophiala spinifera; assay: Antifungal activity against Exophiala spinifera 03-200803 after 48 to 72 hrs; format: functional; procedure, shortened: as §4
[29] = tested on: Aspergillus flavus; assay: Antifungal activity against Aspergillus flavus 05-203758 after 48 to 72 hrs; format: functional; procedure, shortened: as §4
[30] = tested on: Cunninghamella bertholletiae; assay: Antifungal activity against Cunninghamella bertholletiae 99-12187 after 48 to 72 hrs; format: functional; details: in the assay text read “for up to 7 days” for “after 48 to 72 hrs”; procedure, shortened: as §2
[31] = tested on: Aspergillus fumigatus; assay: Antifungal activity against Aspergillus fumigatus 05-203114 after 48 to 72 hrs; format: functional; procedure, shortened: as §4

SMILES | MIC [2] | MIC [4] | MFC50 [5] | MFC90 [5] | MFC [5] | MIC [6] | MIC50 [6] | MIC90 [6] | MIC [7] | MIC50 [7] | MIC90 [7] | MIC [8] | MIC [9] | MIC [10] | MIC [11] | MIC50 [11] | MIC90 [11] | MIC [12] | MFC50 [13] | MFC90 [13] | other results
CCCCCc1cc[n+](CCCCCCCCCCCC[n+]2ccc(CCCCC)cc2)cc1.[Cl-].[Cl-] | 1.48 µg/mL | 11.8 µg/mL | 1.48 µg/mL | 1.48 µg/mL | 0.75 µg/mL | 2.25 µg/mL | 2.96 µg/mL | 5.91 µg/mL | 1.06 µg/mL | 0.75 µg/mL | 1.48 µg/mL | 47.3 µg/mL | 0.37 µg/mL | 47.3 µg/mL | 0.569 µg/mL | 0.38 µg/mL | 0.75 µg/mL | 47.3 µg/mL | 0.75 µg/mL | 1.48 µg/mL | MIC [1]: 5.9 µg/mL; MFC [3]: 11.8 µg/mL; MFC [13]: 0.75 µg/mL; MFC50 [14]: 1.48 µg/mL; MFC90 [14]: 1.48 µg/mL; MFC [14]: 0.38 µg/mL; MFC [15]: 1.48 µg/mL; MFC [16]: 2.96 µg/mL; MFC [17]: 11.8 µg/mL; MIC [18]: 47.3 µg/mL; MFC [19]: 11.8 µg/mL; MFC [20]: 2.96 µg/mL
C=CCCCc1cc[n+](CCCCCCCCCCCC[n+]2ccc(CCCC=C)cc2)cc1.[Cl-].[Cl-] | 1.5 µg/mL | 11.8 µg/mL | 1.47 µg/mL | 1.47 µg/mL | 0.75 µg/mL | 3.38 µg/mL | 2.94 µg/mL | 5.87 µg/mL | 1.81 µg/mL | 1.48 µg/mL | 2.94 µg/mL | > 47.3 µg/mL | 0.74 µg/mL | 47.3 µg/mL | 1.69 µg/mL | 1.47 µg/mL | 1.47 µg/mL | > 47.3 µg/mL | 2.93 µg/mL | 2.93 µg/mL | MIC [1]: 11.8 µg/mL; MFC [21]: 23.7 µg/mL; MFC [13]: 1.47 µg/mL; MFC [22]: 5.9 µg/mL; MFC50 [14]: 1.47 µg/mL; MFC90 [14]: 5.87 µg/mL; MFC [14]: 0.75 µg/mL; MFC [15]: 2.96 µg/mL; MFC [23]: 3 µg/mL; MFC [24]: 2.96 µg/mL; MIC [18]: 47.3 µg/mL; MFC [19]: 11.8 µg/mL; MFC [25]: 5.9 µg/mL
CCCCCc1cc[n+](CCCCCCCCCCCC[n+]2ccc(CCCCC)c(C)c2)cc1C.[Cl-].[Cl-] | 0.79 µg/mL | 6.3 µg/mL | 1.56 µg/mL | 1.56 µg/mL | 0.79 µg/mL | 3.12 µg/mL | 3.11 µg/mL | 6.22 µg/mL | 0.79 µg/mL | 0.79 µg/mL | 0.79 µg/mL | 25.3 µg/mL | 0.79 µg/mL | 12.7 µg/mL | 0.903 µg/mL | 0.79 µg/mL | 1.56 µg/mL | 25.3 µg/mL | 0.79 µg/mL | 1.56 µg/mL | MFC [26]: 50.7 µg/mL; MFC [21]: 25.3 µg/mL; MFC [13]: 0.79 µg/mL; MFC [22]: 1.58 µg/mL; MFC50 [14]: 0.79 µg/mL; MFC90 [14]: 1.56 µg/mL; MFC [14]: 0.39 µg/mL; MFC [27]: 50.7 µg/mL; MFC [16]: 6.83 µg/mL; MFC [23]: 3.2 µg/mL; MFC [28]: 1.58 µg/mL; MIC [18]: 25.3 µg/mL; MFC [29]: 50.7 µg/mL
CCCCCCc1cc[n+](CCCCCCCCCCCC[n+]2ccc(CCCCCC)cc2)cc1.[Cl-].[Cl-] | 0.79 µg/mL | 3.2 µg/mL | 1.56 µg/mL | 1.56 µg/mL | 1.56 µg/mL | 1.36 µg/mL | 1.56 µg/mL | 1.56 µg/mL | 0.79 µg/mL | 0.79 µg/mL | 0.79 µg/mL | 12.7 µg/mL | 1.58 µg/mL | 12.7 µg/mL | 0.789 µg/mL | 0.79 µg/mL | 1.56 µg/mL | 12.7 µg/mL | 0.79 µg/mL | 0.79 µg/mL | MFC [30]: 25.3 µg/mL; MFC [26]: 50.7 µg/mL; MFC [21]: 25.3 µg/mL; MFC [13]: 0.79 µg/mL; MFC [31]: 50.7 µg/mL; MFC50 [14]: 1.56 µg/mL; MFC90 [14]: 1.56 µg/mL; MFC [14]: 0.39 µg/mL; MFC [27]: 50.7 µg/mL; MIC [18]: 25.3 µg/mL
